Data set [1] has as its target T1, Advanced glycosylation end product-specific receptor (Homo sapiens, UniProt Q15109). Nature of the data set: Inhibition of human recombinant biotinylated receptor for advanced glycation end product expressed in Escherichia coli DE3 assessed as inhibition of binding to amyloid beta (1 to 42) at 20 uM after 60 mins by TMB-ELISA. An outline of the steps: (§1)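 Biotinylated human RAGE (1 μg, made in Origami2(DE3) with BirA) incubated on a streptavidin plate with oligomeric Aβ (10 μM stock pre-aggregated 24 h at 4 °C; 1 μL per well). Compound 20 μM in TBS-T/2.5% BSA, 60 min at ambient temperature. Bound Aβ detected with HRP-4G8 (1:1000) for 60 min, then TMB, read at 450 nm. Duplicates, mean ± SD.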

Data set [2] concerns Mus musculus. Nature of the data set: Antialzheimer activity in transgenic mouse expressing PS1/APP swedish mutant assessed as insoluble amyloid beta (1 to 42) level per mg of protein in brain at 50 mg/kg/day, po for 3 months by ELISA (reference value: 513.73 +/- 219.56 ng per mg of protein). The format is functional. For orientation: ELISA stands for enzyme-linked immunosorbent assay.

For data set [3], the system named is Mus musculus. Nature of the data set: Reduction in human amyloid beta (1 to 42) level in ICR mouse plasma at 25 mg/kg, ip administered 20 mins prior to human amyloid beta (1 to 40)-injection measured after 30 mins by ELISA relative to control. The data set is classed as functional. The arrangement: scale not given: the % may be the effect or the level left. To be noted: route intraperitoneal, in the assay text read “human amyloid beta (1 to 42)-injection” for “human amyloid beta (1 to 40)-injection”. An outline of the steps: (§2)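 Male ICR mice, 3 months old (n = 4), given test compound 25 mg/kg or vehicle ip. After 20 min, 200 μL of 25 μM human Aβ1−42 in PBS injected into the tail vein and left to circulate 30 min. Retro-orbital blood taken into EDTA tubes before sacrifice. Human Aβ measured in brain extracts (pg/mg protein) and plasma (ng/mL).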

Data set [4] addresses T1, Advanced glycosylation end product-specific receptor. Nature of the data set: Inhibition of human recombinant biotinylated receptor for advanced glycation end product expressed in Escherichia coli DE3 assessed as inhibition of binding to amyloid beta (1 to 42) after 60 mins by TMB-ELISA. An outline of the steps:
as §1

For data set [5] the target is unchanged. Nature of the data set: Binding affinity to human recombinant biotinylated receptor for advanced glycation end product expressed in Escherichia coli DE3 after 1 min by surface plasmon resonance assay. An outline of the steps:
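SPR with biotinylated RAGE captured to saturation on Neutravidin-coated chip channels, with a blank reference channel. Running buffer TBS (pH 7.4) with 0.05% Tween 20. Compounds serially diluted 50 to 3.1 μM in 2% DMSO, injected 1 min at 100 μL/min, then 400 s buffer dissociation. Responses reference-subtracted. Constants from a global Langmuir 1:1 fit.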
On the technique in general: In SPR one partner is held on a chip, and binding of the other changes the refractive index at the surface.

In data set [6] the test system is Mus musculus. Nature of the data set: Inhibition of RAGE-mediated influx of human amyloid beta (1 to 42) into ICR mouse brain at 25 mg/kg, ip administered 20 mins prior to human amyloid beta (1 to 40)-injection measured after 30 mins by ELISA relative to control. The data set is classed as functional. The conditions noted are these: in the assay text read “human amyloid beta (1 to 42)-injection” for “human amyloid beta (1 to 40)-injection”, route intraperitoneal. Summed up:
as §2

Data set [7] has as its system Mus musculus. Nature of the data set: Antialzheimer activity in transgenic mouse expressing PS1/APP swedish mutant assessed as soluble amyloid beta (1 to 42) level per mg of protein in brain at 50 mg/kg/day, po for 3 months by ELISA (reference value: 17.34 +/- 5.17 ng per mg of protein). The format is functional.
Data set [8] concerns the target Advanced glycosylation end product-specific receptor (Rattus norvegicus) (UniProt Q63495). Nature of the data set: Inhibition of receptor for advanced glycation end product binding to amyloid beta 42 in rat C6 cells assessed as NFkappaB activation at 0.1 to 10 uM after 18 hrs by reporter gene assay. The format is cell-based.
For data set [9], the system named is Mus musculus. Nature of the data set: Antialzheimer activity in transgenic mouse expressing PS1/APP swedish mutant assessed as insoluble amyloid beta (1 to 40) level per mg of protein in brain at 50 mg/kg/day, po for 3 months by ELISA (reference value: 137.38+/- 58.13 ng per mg of protein). The format is functional.
The test system of data set [10] is Mus musculus. Nature of the data set: Toxicity against transgenic mouse expressing PS1/APP swedish mutant assessed as lethality at 50 mg/kg/day, po administered for 3 months measured after 2 months. The format is organism-based. The arrangement: route oral. The conditions noted are these: in vivo, 1461 h. Summed up:
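Male APPsw/PS1 transgenic mice, 6 months old (n = 4−5), dosed by oral gavage at 50 mg/(kg·day) until 9 months of age. Lethality was recorded as a side effect during the study. Cognitive function (Y-maze spontaneous alternation) was assessed after 2 months of dosing.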

Data set [11] has as its system Mus musculus. Nature of the data set: Antialzheimer activity in transgenic mouse expressing PS1/APP swedish mutant assessed as soluble amyloid beta (1 to 40) level per mg of protein in brain at 50 mg/kg/day, po for 3 months by ELISA (reference value: 8.66 +/- 1.81 ng per mg of protein). The format is functional.
A further data set deals with C6. Nature of the data set: Cytotoxicity against rat C6 cells at 0.1 to 10 uM after 18 hrs. The data set is classed as cell-based. To be noted: c6, 18 h.
The test system of data set [12] is Mus musculus. Nature of the data set: Procognitive activity in transgenic mouse expressing PS1/APP swedish mutant assessed as spontaneous alteration at 50 mg/kg/day, po administered for 3 months measured after 2 months by Y maze test (reference value: 50.95 +/- 10.8%). The format is functional.
Data set [13] has as its system Mus musculus. Nature of the data set: Inhibition of RAGE-mediated influx of human amyloid beta (1 to 42) into ICR mouse brain at 25 mg/kg, ip administered 20 mins prior to human amyloid beta (1 to 42)-injection measured after 30 mins by ELISA relative to control.

Structures are written as SMILES. Calls of active or inactive are those of the source. No cut-off for these calls is given here.

T1 sequence (Q15109 whole entry): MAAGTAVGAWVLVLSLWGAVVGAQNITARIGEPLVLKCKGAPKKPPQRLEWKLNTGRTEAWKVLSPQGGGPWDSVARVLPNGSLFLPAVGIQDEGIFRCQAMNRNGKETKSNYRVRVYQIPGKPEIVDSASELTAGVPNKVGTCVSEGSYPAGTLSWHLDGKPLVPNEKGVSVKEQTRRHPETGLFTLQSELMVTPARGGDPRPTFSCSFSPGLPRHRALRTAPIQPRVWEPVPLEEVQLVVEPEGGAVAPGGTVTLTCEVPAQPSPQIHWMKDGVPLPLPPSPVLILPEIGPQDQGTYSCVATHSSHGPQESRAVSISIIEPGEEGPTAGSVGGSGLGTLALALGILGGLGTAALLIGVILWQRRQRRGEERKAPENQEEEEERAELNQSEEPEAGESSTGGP
Advanced glycosylation end product-specific receptor (Rattus norvegicus), sequence (Q63495 whole entry): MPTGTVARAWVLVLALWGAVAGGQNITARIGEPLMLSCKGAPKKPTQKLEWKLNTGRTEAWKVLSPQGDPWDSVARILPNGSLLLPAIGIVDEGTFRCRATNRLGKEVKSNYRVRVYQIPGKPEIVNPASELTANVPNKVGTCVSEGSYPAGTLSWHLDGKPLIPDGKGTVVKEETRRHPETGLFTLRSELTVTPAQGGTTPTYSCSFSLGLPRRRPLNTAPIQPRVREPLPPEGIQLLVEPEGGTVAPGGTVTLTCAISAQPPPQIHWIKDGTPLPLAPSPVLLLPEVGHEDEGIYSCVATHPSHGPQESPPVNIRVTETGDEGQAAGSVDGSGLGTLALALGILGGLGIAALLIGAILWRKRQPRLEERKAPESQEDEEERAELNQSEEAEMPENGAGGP

As to `CCN(CC)CCCC(=O)Nc1nc(C)c(O)c(C)n1`, in data set [1], the inhibition (commonly the relative decrease from the control value, in per cent) is “inactive”.
On to `CCN(CC)CCCC(=O)Nc1nc(C)c(OCc2ccccc2)c(C)n1`, for which, in data set [1], the inhibition result is “inactive”.
Take `CCN(CC)CCCCNc1nc(C)c(OCc2ccccc2)c(C)n1`: the inhibition entry in [1] is “inactive”.
In the case of `CCN(CC)CCOc1ccc(Nc2nc(C)cc(-c3ccc(OCCc4ccc(Cl)cc4)cc3)n2)cc1`, in data set [1], the inhibition result is “inactive”.
On to `CCN(CC)CCOc1cccc(Nc2nc(C)cc(C)n2)c1`, for which, in data set [1], the inhibition was determined as 20.8%.
`CCN(CC)CCOc1cccc(Nc2nc(-c3ccc(Cl)cc3)cc(-c3ccc(Cl)cc3)n2)c1`: the Activity in the data set on Mus musculus [2] is 354 ng/mg; in the data set on Mus musculus [3], 3.7%; in [5] it was “Dose-dependent effect”; with Mus musculus [7], 12 ng/mg; with Mus musculus [9], 98.5 ng/mg; in the data set on Mus musculus [10] it was “Non-toxic”. The Activity in the data set on Mus musculus [11] was 6.25 ng/mg; in the data set on C6, “Non-toxic”; in the data set on Mus musculus [12] it was 63.6%. Also, the IC50 – broadly, the midpoint of a concentration-inhibition curve – in data set [4] was determined as 16.5 µM. Besides, the Kd – broadly, the free concentration of one partner at which half of the binding sites on the other are occupied at equilibrium, for simple one-to-one binding – in data set [5] came out at 102 µM. Testing at 25 mg/kg with Mus musculus [6] gave an inhibition in vivo of 34.3%. For the same molecule, the inhibition entry in data set [8] was “Active”. In addition, the inhibition in [1] amounted to 54%.
In the case of `CCN(CC)CCOc1cccc(Nc2nc(-c3ccc(Cl)cc3)cc(N3CCCCC3)n2)c1`, the inhibition in data set [1] came to 17.1%.
Take `CCN(CC)CCOc1ccc(Nc2nc(C)cc(C3CCCCC3)n2)cc1`: the inhibition in data set [1] came out at 30.6%.
Same read-out and setting: in the case of `CCN(CC)CCOc1ccc(Nc2nc(C)c(O)c(C)n2)cc1` it was 16.2%; in that of `CCN(CC)CCCCNc1nc(C)c(OC)c(C)n1`, “inactive”.
Turning to `COc1c(C)nc(NC(=O)CCCO)nc1C`, the inhibition entry in [1] was “inactive”.
For the molecule `CCN(CC)CCOc1ccc(Nc2nc(C)cc(-c3ccc(OCCc4ccccc4)cc3)n2)cc1`, the inhibition entry in data set [1] was “inactive”.
Take `CCN(CC)CCOc1ccc(Nc2nc(C)cc(-c3ccc(OC4CCCCC4)cc3)n2)cc1`: in [1], the inhibition amounted to 32.6%.
On to `CCN(CC)CCOc1ccc(Nc2nc(C)cc(-c3ccc(Oc4ccc(Cl)cc4)cc3)n2)cc1`, for which the inhibition in [1] was determined as 21.1%.
In the case of `CCN(CC)CCOc1ccccc1Nc1nc(C)cc(-c2ccc(Cl)cc2)n1`, the inhibition in data set [1] turned out to be 47.2%.
Regarding `CCN(CC)CCOc1ccc(Nc2nc(C)c(OCc3ccccc3)c(C)n2)cc1`, the inhibition in [1] was found to be 14.6%.
On to `CCN(CC)CCOc1cccc(Nc2nc(-c3ccc(Cl)cc3)cc(-n3cccc3)n2)c1`, for which the inhibition in [1] stood at 26.3%.
Turning to `CCN(CC)CCOc1ccc(Nc2nc(C)cc(-c3ccc(Oc4ccc5ccccc5c4)cc3)n2)cc1`, in [1], the inhibition was determined as 21.4%.
Still for that read-out and setting: in the case of `CCN(CC)CCOc1ccc(Nc2nc(C)cc(-c3ccc(OCCC4CCCCC4)cc3)n2)cc1` it was 32.7%; in that of `CCN(CC)CCOc1cccc(Nc2nc(-c3ccc(Cl)cc3)cc(N3CCN(C)CC3)n2)c1`, 4.5%.
As to `CCN(CC)CCOc1cccc(Nc2nc(C)cc(-c3ccc(Cl)cc3)n2)c1`, the inhibition in data set [1] stood at 41.6%.
`CCN(CC)CCOc1ccc(Nc2nc(C)cc(-c3ccc(OCc4ccc(Cl)cc4)cc3)n2)cc1`: in data set [1], the inhibition turned out to be 12.7%.
In the case of `COc1c(C)nc(NC(=O)CCCC(=O)O)nc1C`, the inhibition entry in data set [1] was “inactive”.
Take `CCN(CC)CCOc1ccccc1Nc1nc(-c2ccc(Cl)cc2)cc(-c2ccc(Cl)cc2)n1`: the Activity in the data set on Mus musculus [3] is on record as 2.8%; in the data set on C6, “Non-toxic”. The IC50 in data set [4] is 4.6 µM. The inhibition entry in data set [8] is “Active”. Also, the inhibition in vivo – broadly, the share of the control response that was lost under treatment – at 25 mg/kg in the data set on Mus musculus [13] amounted to 18.3%. Also, the inhibition in data set [1] stood at 70.8%.
On to `CCN(CC)CCOc1ccc(Nc2nc(-c3ccc(Cl)cc3)cc(-c3ccc(Cl)cc3)n2)cc1`, for which the inhibition in [1] is 33.6%.
Regarding `CCN(CC)CCOc1cccc(Nc2nc(C)cc(-c3ccc(OCCC4CCCCC4)cc3)n2)c1`, the Activity is recorded as 5% with Mus musculus [3] and “Non-toxic” in the data set on C6. Besides, the inhibition entry in data set [8] is “Active”. This molecule also showed an inhibition in vivo at 25 mg/kg in the data set with Mus musculus [13] of 12.1%. For the same molecule, the inhibition in data set [1] amounted to 49.6%.
For `CCN(CC)CCOc1cccc(Nc2nc(C)cc(-c3ccc(OC)cc3)n2)c1`, in [1], the inhibition worked out at 30.9%.
In the case of `CCN(CC)CCCCNc1nc(C)c(O)c(C)n1`, the inhibition entry in [1] is “inactive”.
Regarding `CCN(CC)CCOc1ccc(Nc2nc(C)cc(-c3ccc(Cl)cc3)n2)cc1`, in data set [1], the inhibition is 37.1%.
For `CCN(CC)CCOc1ccc(Nc2nc(C)cc(-c3ccc(OC)cc3)n2)cc1`, the inhibition in [1] is 31.7%.
As to `CCN(CC)CCOc1cccc(Nc2nc(C)cc(-c3ccc(OC4CCCCC4)cc3)n2)c1`, in [1], the inhibition was 45.6%.
On the same count and under the same terms, in the case of `CCN(CC)CCOc1ccc(Nc2nc(C)cc(Nc3ccccc3)n2)cc1` it was 32.7%; in that of `CCN(CC)CCCC(=O)Nc1nc(C)c(OC)c(C)n1`, “inactive”.
As for `Cc1nc(NC(=O)CCCO)nc(C)c1OCc1ccccc1`, the inhibition entry in data set [1] is “inactive”.
On the same count and under the same terms, under `CCN(CC)CCOc1ccc(Nc2nc(C)cc(N3CCCCC3)n2)cc1` stands 43.3%; under `CCN(CC)CCOc1cccc(Nc2nc(-c3ccc(Cl)cc3)cc(N3CCOCC3)n2)c1`, 3.1%.
As for `Cc1nc(NC(=O)CCCC(=O)O)nc(C)c1OCc1ccccc1`, the inhibition entry in [1] is “inactive”.
With `CCN(CC)CCOc1ccc(Nc2nc(C)cc(-c3ccccc3)n2)cc1`, in data set [1], the inhibition came to 33%.
On the same count and under the same terms, under `CCN(CC)CCOc1ccc(Nc2nc(C)cc(C)n2)cc1` stands 16%.

The values are drawn from ChEMBL document CHEMBL2176979, “Ligand-based design, synthesis, and biological evaluation of 2-aminopyrimidines, a novel series of receptor for advanced glycation end products (RAGE) inhibitors” (J Med Chem, 2012).
